Assay results from different studies.
Observed: enzyme activity
Action: inhibitor
IGF1R: Insulin-like growth factor 1 receptor (IGF1R, Homo sapiens, UniProt P08069)
IGF1R phosphorylated: Insulin-like growth factor 1 receptor, phosphorylated (IGF1R, Homo sapiens, UniProt P08069)

Structure (SMILES)	target	method	tested at	remaining activity [%]
Cc1sc(C(=O)NC2COC2)cc1-n1cc(NC(=O)Nc2c(F)cccc2Cl)cn1	IGF1R		10 µM	102
CC(C)(O)[C@H]1CC[C@H](Nc2ccc3ncc(-c4cccc(C(F)(F)F)c4)n3n2)CC1	IGF1R		1 µM	99.2
Oc1cccc(-c2nc(N3CCOCC3)c3oc4ncccc4c3n2)c1	IGF1R		10 µM	54
CC(C)(C)c1nc(-c2cccc(NS(=O)(=O)c3c(F)cccc3F)c2F)c(-c2ccnc(N)n2)s1	IGF1R	radiometric	1 µM	81
CCN(CC)CCNC(=O)c1c(C)[nH]c(/C=C2\C(=O)Nc3ccc(F)cc32)c1C	IGF1R		1 µM	67
CCCOc1ccc(OC)c(F)c1C(=O)c1ccc(C(=O)N[C@@H]2CNC[C@H]2NC(=O)c2ccc3[nH]ncc3c2)cc1	IGF1R		10 µM	90
CC(C)(C)C(=O)c1sc(NC2CCCCC2)nc1N	IGF1R		10 µM	118
Cc1[nH]c(/C=C2\C(=O)Nc3ccc(F)cc32)c(C)c1C(=O)N[C@H]1CCN(C(=O)N(C)C)C1	IGF1R		1 µM	106
COc1cc(Cl)c(C(=O)N[C@@H](CN[C@H]2CC[C@@H](N)CC2)Cc2ccc(C#N)cc2)cc1-c1ccc(CN[C@H](C)c2ccc(C)cc2)o1	IGF1R phosphorylated		1 µM	117
Nc1nc(Nc2ccccc2)sc1C(=O)c1c(F)cccc1F	IGF1R		10 µM	80
Cc1cnc(NC2CCOCC2)nc1-n1cnc(C(=O)NC(CN)c2cc(F)cc(Cl)c2)c1 (stereo not shown)	IGF1R phosphorylated	radiometric	1 µM	108
COc1cc(Nc2cnc(C#N)c(O[C@H](C)CN(C)C)n2)ncc1-c1cnn(C)c1	IGF1R	radiometric	10 µM	73
CCN(CC)c1ccc(C2=NNC(=O)CC2C)cc1[N+](=O)[O-] (stereo not shown)	IGF1R phosphorylated		10 µM	102
